Assay results reported in ChEMBL document CHEMBL1132620, “Piperazine imidazo[1,5-a]quinoxaline ureas as high-affinity GABAA ligands of dual functionality” (J Med Chem, 1999).
Calls of active or inactive are those of the source. No cut-off for these calls is given here.

Legend:
[1] = target: GABA-A receptor; alpha-1/beta-2/gamma-2 (Homo sapiens) (UniProt P14867+P47870+P18507); experiment: In vitro GABA-mediated chloride current in A293 cells expressing GABA-A benzodiazepine receptor alpha-1-beta-2-gamma-2 subunits at 5 uM; type: functional, cell-based; conditions: HEK293
Mus musculus [2] = species: Mus musculus; experiment: Ability to antagonize the muscle relaxation effect in mice caused by a benzodiazepine full agonist, triazolam.; type: functional
Outline: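 Muscle relaxation induced by triazolam; test compound and triazolam given separately, traction scored 30 min after dosing; ED50 for blocking the relaxant effect.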

[3] = target: T1, GABA-A receptor; anion channel (Rattus norvegicus) (UniProt O09028+P15431+P18506+P18508+P19969+P20236+P23574+P23576+P28471+P28473+P30191+P62813+P63079+P63138+Q91ZM7+Q9ES14); experiment: Inhibition of [35S]TBPS binding to GABA-A Benzodiazepine receptor of rat brain membranes; type: cell membranes; conditions: Membrane
[4] = target: GABA-A receptor; anion channel; experiment: (§1) Displacement of [3H]flunitrazepam from GABA-A benzodiazepine receptor of rat cortical membranes; type: cell membranes, Membrane
Outline: (§2)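 Rat membranes incubated 60 min at 4 °C with [3H]flunitrazepam, 50 µg membrane protein and graded test drug in 200 µL containing NaCl, 10 mM Hepes/Tris pH 7.4 and 1 mM MgCl2; bound ligand separated by rapid filtration on GF/B; mean affinity, SE ≤10% of mean.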

Mus musculus [5] = experiment: In vivo acute electroshock physical dependence activity in mice; Active; type: functional, organism-based
Rattus norvegicus [6] = experiment: In vivo efficacy evaluated for ability to antagonize metrazole induced clonic convulsions in rat after ip injection; type: functional
[7] = target: T1, GABA-A receptor; anion channel (Rattus norvegicus); experiment: as §1; type: cell membranes; set-up: concentration or dose not given beside the values; conditions: Membrane, concentration not given here; outline: as §2
[8] = target: T1, GABA-A receptor; anion channel (Rattus norvegicus); experiment: Shift in [35S]TBPS binding to GABA-A Benzodiazepine receptor of rat brain membrane
Rattus norvegicus [9] = experiment: Mean number of shocks produced by the compound in rats at a dose of 3 mg/kg was determined by vogel's punished licking assay; type: functional
Outline: (§3)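 Vogel punished licking test in rats; number of shocks accepted recorded per dose group (n 6–10); each dose compared with the 0 mg/kg group of the same experiment by Wilcoxon rank sum test.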

Mus musculus [10] = experiment: In vivo acute electroshock physical dependence activity in mice; Not active.; type: functional, organism-based
[11] = Time at which Cmax was reached was determined for the compound after po dose of 5.03 mg/kg in rats; type: ADME, organism-based; set-up: dose 5.03 mg/kg, route oral; conditions: rat, in vivo
Outline: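 Male Sprague–Dawley rats dosed orally with compound in a solution formulation, n = 3–4 per compound; serum drug concentrations measured over time, lower limit of quantitation 50 ng/mL. Tmax reported as the range of observed values across animals.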

[12] = Half-life after iv dose of 4.97 mg/kg in rats; type: ADME, organism-based; set-up: dose 4.97 mg/kg, route intravenous; conditions: rat, in vivo
[13] = Area under the curve was determined for the compound after iv dose of 4.97 mg/kg in rats; type: ADME, organism-based; set-up: dose 4.97 mg/kg, route intravenous; conditions: rat, in vivo
Rattus norvegicus [14] = experiment: Mean number of shocks produced by the compound in rats at a dose of 1 mg/kg was determined by vogel's punished licking assay; type: functional; outline: as §3
[15] = target: GABA A receptor alpha-3/beta-2/gamma-2 (Homo sapiens) (UniProt P47870+P18507+P34903); experiment: In vitro GABA-mediated chloride current in A293 cells expressing GABA-A benzodiazepine receptor alpha-3-beta-2-gamma-2 subunits at 5 uM; type: functional, cell-based; conditions: HEK293
[16] = Area under curve was determined for the compound after po dose of 5.03 mg/kg in rats; type: ADME, organism-based; set-up: dose 5.03 mg/kg, route oral; conditions: rat, in vivo
[17] = Oral bioavailability at a dose of 5.03 mg/kg in rats; type: ADME, organism-based; conditions: rat, in vivo
Rattus norvegicus [18] = experiment: Mean number of shocks produced by the compound in rats at a dose of 0.3 mg/kg was determined by vogel's punished licking assay; type: functional; outline: as §3
Rattus norvegicus [19] = experiment: Mean number of shocks produced by the compound in rats at a dose of 10 mg/kg was determined by vogel's punished licking assay; type: functional; outline: as §3
[20] = half-life after po dose of 5.03 mg/kg in rats; type: ADME, organism-based; set-up: dose 5.03 mg/kg, route oral; conditions: rat, in vivo
Rattus norvegicus [21] = experiment: Mean number of shocks produced by the compound in rats at a dose of 0 mg/kg was determined by vogel's punished licking assay; type: functional; outline: as §3
Rattus norvegicus [22] = experiment: Mean number of shocks produced by CDPZ in rats at a dose of 12 mg/kg was determined by vogel's punished licking assay; type: functional; outline: as §3
[23] = Maximum serum concentration was determined for the compound after po dose of 5.03 mg/kg in rats; type: ADME, organism-based; set-up: dose 5.03 mg/kg, route oral; conditions: rat
[24] = Total plasma clearance was determined for the compound after iv dose of 4.97 mg/kg in rats; type: ADME, organism-based; set-up: dose 4.97 mg/kg, route intravenous; conditions: rat, read-out: Clp (converted)
Mus musculus [25] = experiment: In vivo efficacy is evaluated by percent control of cerebellar GMP levels in (drug+stress) treated mice/mice under stress; type: functional; set-up: concentration or dose not given beside the values
Outline: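 Male CF-1 mice given drug orally in vehicle 122 before electric footshock stress, controls given vehicle (1 mL/100 g); killed 30 min after treatment; cerebellum homogenized in 1% perchloric acid, iced 30 min, boiled 5 min, spun 17000g 20 min; supernatant cGMP by radioimmunoassay, expressed as % of stress control.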

Mus musculus [26] = experiment: In vivo efficacy is evaluated by percent control of cerebellar GMP content in CF1 mice and result is expressed as crebrellar GMP levels in (drug+stress) treated mice and mice under stress.; type: functional
Outline: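 Male CF-1 mice dosed orally in vehicle 122 (controls get vehicle, 1 mL/100 g), then given electric footshock stress. Killed 30 min after dosing. Cerebellum homogenized in 10 volumes of 1% perchloric acid, kept 30 min on ice, boiled 5 min, spun 17000g for 20 min. cGMP measured by radioimmunoassay. Expressed as % of the (drug + stress)/stress response versus vehicle-shock controls.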

Mus musculus [27] = species: Mus musculus; experiment: Compound was evaluated for their ability to antagonize the muscle relaxation effects of benzodiazepine full agonist, triazolam.
Mus musculus [28] = experiment: In vivo efficacy was evaluated for their ability to antagonize metrazole induced clonic convulsants in rat after ip injection.

Row | Structure (SMILES) | Change in Cl- current [1] | ED50 (Mus musculus [2]) [mg/kg] | Shift [3] | Ki [4] [nM] | ED50 (Rattus norvegicus [6]) [mg/kg] | inhibition [7] [%] | Acute electroshock activity (Mus musculus [10]) | Control (Mus musculus [25]) [%] | further results
1 | CC(C)(C)OC(=O)c1ncn2c1CN(C(=O)N1CCN(C(C)(C)C)CC1)c1cc(Cl)ccc1-2 | 0.12 | > 30 | -0.03 | 20.9 | 50 | 62 | – | – | Acute electroshock activity (Mus musculus [5]): Active
2 | C[C@@H]1CN(C(=O)N2Cc3c(C(=O)OC(C)(C)C)ncn3-c3ccc(C(F)(F)F)cc32)C[C@H](C)N1 | 0.5 | > 30 | – | 32.4 | 21 | 52 | inactive | 36 | Shift [8]: 0.31; Mean no. of shocks (Rattus norvegicus [9]): 6.4; Tmax [11]: 1 h; half-life [12]: 2.4 h; AUC [13]: 7470 ng·h/mL; Mean no. of shocks (Rattus norvegicus [14]): 4.9; Change in Cl- current [15]: 0.1; AUC [16]: 6430 ng·h/mL; bioavailability [17]: 84%; Mean no. of shocks (Rattus norvegicus [18]): 4.6; Mean no. of shocks (Rattus norvegicus [19]): 7.9; half-life [20]: 2.7 h; Mean no. of shocks (Rattus norvegicus [21]): 4.9; Mean no. of shocks (Rattus norvegicus [22]): 23; Cmax [23]: 1160 ng/mL; clearance [24]: 12.2 mL/min/kg
3 | CC(C)(C)OC(=O)c1ncn2c1CN(C(=O)N1CCCCC1)c1ccccc1-2 | 0 | 4 | 0.08 | 1.35 | > 50 | 44 | inactive | 91 | –
4 | CN1C(=O)CN=C(c2ccccc2)c2cc(Cl)ccc21 [DIAZEPAM] | – | – | – | – | – | – | – | – | Control (Mus musculus [26]): 0.44%; ED50 (Mus musculus [27]): > 30 mg/kg; ED50 (Mus musculus [28]): 0.5 mg/kg
